Test results from ChEMBL document CHEMBL2417547 (J Med Chem, 2013).

Legend:
[1] = Half life in rat plasma at 1 uM by LC-MS/MS analysis; assay type: ADME, cell-free
Procedure, shortened: (§1)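 Compound at 1 μM in pooled heparinized plasma of the stated species, 37 °C, sampled at 0, 10, 30, 60 and 150 min. Proteins precipitated with 5 volumes of cold acetonitrile containing internal standard. Remaining compound quantified by LC-MS/MS to give half-life.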

[2] = Half life in human liver S9 fraction at 1 uM by LC-MS/MS analysis; assay type: ADME, subcellular
Procedure, shortened: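 Pooled human liver S9 fraction, 1 mg/mL, with 2 mM NADPH regenerating system, 1 mM UDPGA and 0.1 mM PAPS (phase I and II). Compound at 1 μM, 37 °C, sampled at 0, 5, 15 and 60 min. Stopped with cold acetonitrile containing internal standard. Remaining compound measured by LC-MS/MS and used to derive t1/2. Mean of more than three repeats.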

[3] = biological target: Cytochrome P450 3A4 (Homo sapiens, UniProt P08684); test: Inhibition of CYP3A4 (unknown origin) using 7-benzyloxy trifluoromethylcoumarin as substrate; assay type: ADME
Sequence of Cytochrome P450 3A4 (P08684 whole entry): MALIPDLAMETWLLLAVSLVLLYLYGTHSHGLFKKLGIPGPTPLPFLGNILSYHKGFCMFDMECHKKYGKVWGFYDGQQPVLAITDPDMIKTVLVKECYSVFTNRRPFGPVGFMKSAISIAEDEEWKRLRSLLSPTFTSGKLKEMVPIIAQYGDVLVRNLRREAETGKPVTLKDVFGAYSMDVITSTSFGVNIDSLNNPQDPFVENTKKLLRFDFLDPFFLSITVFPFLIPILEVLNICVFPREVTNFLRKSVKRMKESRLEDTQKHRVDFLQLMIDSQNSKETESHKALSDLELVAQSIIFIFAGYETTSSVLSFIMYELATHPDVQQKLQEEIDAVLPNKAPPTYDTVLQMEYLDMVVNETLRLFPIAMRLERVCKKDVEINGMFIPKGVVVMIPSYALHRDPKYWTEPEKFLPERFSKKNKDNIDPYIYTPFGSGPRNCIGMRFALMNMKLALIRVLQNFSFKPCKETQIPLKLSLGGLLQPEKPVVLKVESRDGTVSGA
Procedure, shortened: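 Commercial CYP3A4/BFC inhibitor screening kit with 7-benzyloxy-trifluoromethylcoumarin as substrate at 50 μM, run per the kit instructions. IC50 determined.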

[4] = biological target: T1, Cytochrome P450 11B1, mitochondrial (Rattus norvegicus, UniProt P15393); test: Inhibition of rat CYP11B1 expressed in hamster V79MZh cells using [1,2-3H]-11-deoxycorticosterone as substrate; assay type: cell-based
T1 sequence (P15393 whole entry): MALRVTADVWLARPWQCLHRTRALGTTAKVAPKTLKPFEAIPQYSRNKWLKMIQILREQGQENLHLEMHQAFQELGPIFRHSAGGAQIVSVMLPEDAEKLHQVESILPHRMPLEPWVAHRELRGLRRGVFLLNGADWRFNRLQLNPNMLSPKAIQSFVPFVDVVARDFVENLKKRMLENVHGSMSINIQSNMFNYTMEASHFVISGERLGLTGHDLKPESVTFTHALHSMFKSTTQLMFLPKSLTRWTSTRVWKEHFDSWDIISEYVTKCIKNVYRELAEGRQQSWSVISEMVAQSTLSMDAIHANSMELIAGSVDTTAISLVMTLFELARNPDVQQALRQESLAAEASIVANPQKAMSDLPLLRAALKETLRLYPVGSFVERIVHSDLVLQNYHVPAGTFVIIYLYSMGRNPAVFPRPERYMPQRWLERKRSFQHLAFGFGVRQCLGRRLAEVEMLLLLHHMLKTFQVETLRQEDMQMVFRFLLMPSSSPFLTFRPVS
Procedure, shortened: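 V79MZh cells expressing rat CYP11B1 were incubated with [1,2-3H]-11-deoxycorticosterone (100 nM) and inhibitor at varying concentrations. IC50 is the mean of more than three repeats.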

[5] = biological target: T2, Cytochrome P450 2A6 (Homo sapiens, UniProt P11509); test: Inhibition of CYP2A6 (unknown origin) using coumarin as substrate; assay type: ADME
T2 sequence (P11509 whole entry): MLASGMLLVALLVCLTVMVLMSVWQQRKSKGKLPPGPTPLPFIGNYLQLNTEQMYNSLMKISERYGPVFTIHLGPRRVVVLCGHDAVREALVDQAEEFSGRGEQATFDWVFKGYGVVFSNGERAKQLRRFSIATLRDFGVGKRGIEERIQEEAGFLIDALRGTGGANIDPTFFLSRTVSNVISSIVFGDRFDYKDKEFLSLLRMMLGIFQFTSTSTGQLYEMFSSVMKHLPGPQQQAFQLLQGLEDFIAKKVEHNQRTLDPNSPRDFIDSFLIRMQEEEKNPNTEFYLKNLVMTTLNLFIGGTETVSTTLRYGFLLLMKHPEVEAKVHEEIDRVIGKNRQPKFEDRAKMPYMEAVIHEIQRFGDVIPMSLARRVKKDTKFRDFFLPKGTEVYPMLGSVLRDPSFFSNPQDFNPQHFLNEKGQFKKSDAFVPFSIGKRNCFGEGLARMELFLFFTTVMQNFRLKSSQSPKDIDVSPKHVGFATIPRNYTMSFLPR
Procedure, shortened: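 Commercial CYP2A6/coumarin inhibitor screening kit with coumarin as substrate at 3 μM, run per the kit instructions. IC50 determined.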

[6] = Half life in human plasma at 1 uM by LC-MS/MS analysis; assay type: ADME, cell-free; procedure, shortened: as §1
[7] = biological target: T3, Cytochrome P450 11B1, mitochondrial (Homo sapiens, UniProt P15538); test: Inhibition of human CYP11B1 expressed in hamster V79MZh cells using [1,2-3H]-11-deoxycorticosterone as substrate; assay type: cell-based
T3 sequence (P15538 whole entry): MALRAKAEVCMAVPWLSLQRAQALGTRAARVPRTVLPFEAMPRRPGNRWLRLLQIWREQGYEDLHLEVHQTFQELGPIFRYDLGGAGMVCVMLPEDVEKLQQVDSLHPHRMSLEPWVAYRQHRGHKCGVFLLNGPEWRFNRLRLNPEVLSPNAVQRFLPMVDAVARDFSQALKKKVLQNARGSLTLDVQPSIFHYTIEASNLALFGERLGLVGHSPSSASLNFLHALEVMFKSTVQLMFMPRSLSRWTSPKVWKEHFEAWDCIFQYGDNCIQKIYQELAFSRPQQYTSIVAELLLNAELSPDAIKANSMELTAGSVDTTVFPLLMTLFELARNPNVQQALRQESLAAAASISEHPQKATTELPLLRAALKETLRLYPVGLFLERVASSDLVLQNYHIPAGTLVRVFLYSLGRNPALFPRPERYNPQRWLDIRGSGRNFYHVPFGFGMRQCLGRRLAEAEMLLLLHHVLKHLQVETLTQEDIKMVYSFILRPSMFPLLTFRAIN
Procedure, shortened: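 V79MZh hamster fibroblasts expressing human CYP11B1 or CYP11B2 were incubated with [1,2-3H]-11-deoxycorticosterone (100 nM) plus inhibitor at a range of concentrations. The selectivity factor is IC50(CYP11B2)/IC50(CYP11B1).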

Work on Cc1cncc(Cc2ccc(-c3ccccc3)nc2)c1 yielded a half-life at 1 µM [1] greater than 150 min, a half-life at 1 µM [2] greater than 150 min and an IC50 [3] of 1100 nM. For the same molecule, the IC50 [4] was 2440 nM, the IC50 [5] was 106 µM and the half-life at 1 µM [6] was greater than 150 min. It also gave an IC50 [7] of 2 nM.
